Laboratory results reported in ChEMBL document CHEMBL4325839, “Design, synthesis and biological evaluations of quaternization harman analogues as potential antibacterial agents” (Eur J Med Chem, 2018).
Converted amounts (≈) assume the structure as drawn. The source made the active and inactive calls. No cut-off for these calls is given here.

What was measured:
[1] = tested on: Staphylococcus aureus; assay: Antibacterial activity against methicillin-resistant Staphylococcus aureus ATCC 43300 after 12 to 14 hrs by double dilution method; assay type: functional
Procedure, shortened: (§1)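 Broth double-dilution MIC per NCCLS. Bacteria at 1×10^6 CFU/mL in Luria-Bertani medium. Compounds dissolved in DMSO as stock, then diluted in medium to 200, 100, 50, 25, 12.5, 6.25 and 3.125 nmol/mL (DMSO <0.5%); some also tested at 256–1 µg/mL. Incubated at 37 °C for 12–14 h. MIC read as lowest concentration giving visible growth inhibition.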

[2] = Cytotoxicity against […] MARC145 cells assessed as cell viability at 8 ug/ml by MTT assay; assay type: cell-based; conditions: chlorocebus aethiops, read-out: Activity
[3] = tested on: Bacillus subtilis; assay: Antibacterial activity against Bacillus subtilis 769 after 12 to 14 hrs by double dilution method; assay type: functional
[4] = tested on: Ralstonia solanacearum; assay: Antibacterial activity against Ralstonia solanacearum CGMCC 1.12711 measured after 12 to 14 hrs by double dilution method; assay type: functional; procedure, shortened: as §1
[5] = tested on: Staphylococcus aureus; assay: Antibacterial activity against Staphylococcus aureus CGMCC 1.8721 after 12 to 14 hrs by double dilution method; assay type: functional
[6] = Cytotoxicity against human L02 cells assessed as cell viability at 8 ug/ml by MTT assay; assay type: cell-based; conditions: read-out: Activity
Procedure, shortened: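 MTT viability assay on normal cells (MARC 145 monkey kidney, L02 human hepatocyte) exposed to 8 µg/mL; MTT in PBS then 4 h at 37 °C, 5% CO2; formazan dissolved in DMSO with 15 min shaking; absorbance at 540 nm; viability = treated/untreated absorbance × 100%.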

[7] = tested on: Escherichia coli; assay: Antibacterial activity against Escherichia coli CGMCC 1.1636 after 12 to 14 hrs by double dilution method; assay type: functional
[8] = tested on: Bacillus cereus; assay: Antibacterial activity against Bacillus cereus CGMCC 1.1846 after 12 to 14 hrs by double dilution method; assay type: functional
[9] = tested on: Staphylococcus aureus; assay: Antibacterial activity against methicillin-resistant Staphylococcus aureus after 48 hrs by broth microtube dilution method; assay type: functional
[10] = tested on: Staphylococcus aureus; assay: Antibacterial activity against multidrug-resistant Staphylococcus aureus XU212 after 24 hrs; assay type: functional; conditions: XU212, 24 h
[11] = tested on: Staphylococcus aureus; assay: Antibacterial activity against methicillin-resistant Staphylococcus aureus EMRSA15 after 24 hrs; assay type: functional; conditions: EMRSA15, 24 h
[12] = tested on: Staphylococcus aureus; assay: Antibacterial activity against multidrug-resistant Staphylococcus aureus 1199B after 24 hrs; assay type: functional
[13] = tested on: Staphylococcus aureus; assay: Bactericidal activity against methicillin-resistant Staphylococcus aureus ATCC 43300 assessed as cell wall disintegration at 0.5 MIC after 1 hr by scanning electron microscopy analysis; assay type: functional, organism-based
[14] = Thermal stability of the compound at 1 ug/ml at 37 degC after 6 hrs by UHPLC-ESI-MS/MS analysis; assay type: physicochemical
Procedure, shortened: (§2)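 Sample held at 25 °C 0 h, 37 °C 6 h or 65 °C 6 h, then 5 µL injected on UHPLC coupled to ESI-QTOF MS/MS at 0.4 mL/min; sample 2 µg/mL with mobile phase A 10% acetonitrile (ampicillin sodium) or 1 µg/mL with 35% acetonitrile (test compound); residual parent compound monitored.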

[15] = tested on: Staphylococcus aureus; assay: Bactericidal activity against methicillin-resistant Staphylococcus aureus ATCC 43300 assessed as cell shrinkage at 0.5 MIC after 1 hr by scanning electron microscopy analysis; assay type: functional, organism-based
[16] = tested on: Ralstonia solanacearum; assay: Protection against Ralstonia solanacearum-induced infection in eggplant leaf at 8 ug/ml after 3 days relative to control; assay type: functional
[17] = Thermal stability of the compound at 1 ug/ml at 65 degC after 6 hrs by UHPLC-ESI-MS/MS analysis; assay type: physicochemical; procedure, shortened: as §2
[18] = tested on: Ralstonia solanacearum; assay: Bactericidal activity against Ralstonia solanacearum CGMCC 1.12711 assessed as cell wall disintegration at 0.5 MIC after 1 hr by scanning electron microscopy analysis; assay type: functional, organism-based
[19] = tested on: Ralstonia solanacearum; assay: Bactericidal activity against Ralstonia solanacearum CGMCC 1.12711 assessed as cell shrinkage at 0.5 MIC after 1 hr by scanning electron microscopy analysis; assay type: functional, organism-based
[20] = Thermal stability of the compound at 2 ug/ml at 37 degC after 6 hrs by UHPLC-ESI-MS/MS analysis; assay type: physicochemical; procedure, shortened: as §2
[21] = Thermal stability of the compound at 2 ug/ml at 65 degC after 6 hrs by UHPLC-ESI-MS/MS analysis; assay type: physicochemical; procedure, shortened: as §2
[22] = tested on: Staphylococcus aureus; assay: Antibacterial activity against Staphylococcus aureus after 18 hrs; assay type: functional

Compound | MIC [1] | MIC [3] | MIC [4] | MIC [5] | MIC [7] | MIC [8] | also measured
FC(F)(F)c1ccc(C[n+]2ccc3c([nH]c4ccccc43)c2-c2ccco2)cc1 | 25 µM | 25 µM | 25 µM | 25 µM | 50 µM | 50 µM | viability at 8 ug/ml [2]: 87.1%; viability at 8 ug/ml [6]: 76.2%
COC(=O)c1ccc(-c2c3[nH]c4ccc(OC)cc4c3cc[n+]2Cc2ccc(C(F)(F)F)cc2)cc1 | 25 µM | 25 µM | 25 µM | 25 µM | 200 µM | 25 µM | viability at 8 ug/ml [2]: 93.2%; viability at 8 ug/ml [6]: 71.6%
Cc1ccc2[nH]c3c[n+](C)ccc3c2c1.[I-] |  |  |  |  |  |  | MIC [9]: 4 µg/mL
COc1ccc2[nH]c3c(-c4ccc5c(c4)OCO5)[n+](Cc4ccc(C)cc4)ccc3c2c1 | 25 µM | 25 µM | 25 µM | 25 µM | 200 µM | 50 µM | viability at 8 ug/ml [2]: 98.5%; viability at 8 ug/ml [6]: 82.2%
COc1ccc2[nH]c3c(-c4ccc5c(c4)OCO5)nccc3c2c1 | 200 µM (≈ 63.7 µg/mL) | > 200 µM | > 200 µM | 200 µM (≈ 63.7 µg/mL) | > 200 µM | > 200 µM | 
O=c1ccc2nccc3c4ccccc4n1c23 [CANTHIN-6-ONE] |  |  |  |  |  |  | MIC [10]: 8 to 64 µg/mL (≈ 36.3 to 291 µM); MIC [11]: 8 to 64 µg/mL (≈ 36.3 to 291 µM); MIC [12]: 8 to 64 µg/mL (≈ 36.3 to 291 µM)
COc1ccc2[nH]c3c(-c4ccccn4)[n+](Cc4ccc(C(F)(F)F)cc4)ccc3c2c1 | 100 µM | 100 µM | 100 µM | 100 µM | > 200 µM | 200 µM | 
COc1ccc2[nH]c3c(-c4ccco4)nccc3c2c1 | > 200 µM | > 200 µM | > 200 µM | > 200 µM | > 200 µM | > 200 µM | 
COc1ccc2[nH]c3c(-c4ccc5c(c4)OCO5)[n+](Cc4ccc(C(F)(F)F)cc4)ccc3c2c1.[Br-] | 12.5 µM | 25 µM | 25 µM | 25 µM | 50 µM | 25 µM | Activity [13]: Active; Stability [14]: Stable; viability at 8 ug/ml [2]: 103%; Activity [15]: Active; Activity [16]: 81.3%; viability at 8 ug/ml [6]: 84.6%; Stability [17]: Stable; Activity [18]: Active; Activity [19]: Active
CO/N=C(\C(=O)N[C@@H]1C(=O)N2C(C(=O)O)=C(COC(C)=O)CS[C@H]12)c1csc(N)n1 [CEFOTAXIME SODIUM] | 25 µM | 3.12 µM | 3.12 µM | 1.56 µM | 1.56 µM | 25 µM | 
Cc1ccc(C[n+]2ccc3c([nH]c4ccccc43)c2-c2ccc3c(c2)OCO3)cc1 | 50 µM | 25 µM | 50 µM | 50 µM | > 200 µM | 100 µM | 
COC(=O)c1ccc(-c2c3[nH]c4ccc(OC)cc4c3cc[n+]2Cc2ccc(Br)cc2)cc1 | 37.5 µM | 25 µM | 25 µM | 25 µM |  | 37.5 µM | viability at 8 ug/ml [2]: 94.8%; viability at 8 ug/ml [6]: 73.5%
COC(=O)c1ccc(-c2nccc3c2[nH]c2ccc(OC)cc23)cc1 | > 200 µM | > 200 µM | > 200 µM | > 200 µM | > 200 µM | > 200 µM | 
FC(F)(F)c1ccc(C[n+]2ccc3c([nH]c4ccccc43)c2-c2ccc3c(c2)OCO3)cc1 | 25 µM | 25 µM | 25 µM | 25 µM | 100 µM | 50 µM | viability at 8 ug/ml [2]: 96.3%; viability at 8 ug/ml [6]: 85.7%
c1coc(-c2nccc3c2[nH]c2ccccc23)c1 | > 200 µM | > 200 µM | > 200 µM | > 200 µM | > 200 µM | > 200 µM | 
c1ccc(C[n+]2ccc3c([nH]c4ccccc43)c2-c2ccco2)cc1 | 100 µM | 100 µM | 100 µM | 100 µM | > 200 µM | > 200 µM | 
COc1ccc2[nH]c3c(-c4ccco4)[n+](Cc4ccc(C)cc4)ccc3c2c1 | 50 µM | 25 µM | 25 µM | 50 µM | 100 µM | 100 µM | 
COC(=O)c1ccc(-c2c3[nH]c4ccccc4c3cc[n+]2Cc2ccccc2)cc1 | 200 µM | 100 µM | 100 µM | 100 µM | > 200 µM | 200 µM | 
CC1(C)S[C@@H]2[C@H](NC(=O)[C@H](N)c3ccccc3)C(=O)N2[C@H]1C(=O)[O-].[Na+] [AMPICILLIN SODIUM] | 50 µM | 1.56 µM | 3.12 µM | 3.12 µM | 3.12 µM | 200 µM | Stability [20]: Unstable; Stability [21]: Unstable
Cc1nccc2c1[nH]c1ccccc12 [HARMAN] |  |  |  |  |  |  | MIC [22]: 1000 µg/mL (≈ 5490 µM)
COc1ccc2[nH]c3c(-c4ccco4)[n+](Cc4ccc(C(F)(F)F)cc4)ccc3c2c1 | 25 µM | 25 µM | 25 µM | 25 µM | 50 µM | 50 µM | viability at 8 ug/ml [2]: 88.5%; viability at 8 ug/ml [6]: 74.3%
COc1ccc2[nH]c3c(-c4ccco4)[n+](Cc4ccccc4)ccc3c2c1 | 100 µM | 50 µM | 100 µM | 100 µM | > 200 µM | 200 µM | 
COc1ccc2[nH]c3c(-c4ccccn4)[n+](Cc4ccccc4)ccc3c2c1 | > 200 µM | > 200 µM | > 200 µM | > 200 µM | > 200 µM | > 200 µM | 
COC(=O)c1ccc(-c2c3[nH]c4ccc(OC)cc4c3cc[n+]2Cc2ccccc2)cc1 | 200 µM | 100 µM | 100 µM | 100 µM | > 200 µM | 200 µM | 
c1ccc(-c2nccc3c2[nH]c2ccccc23)nc1 | > 200 µM | > 200 µM | > 200 µM | > 200 µM | > 200 µM | > 200 µM | 
c1ccc2c(c1)[nH]c1c(-c3ccc4c(c3)OCO4)nccc12 | > 200 µM | > 200 µM | > 200 µM | > 200 µM | > 200 µM | > 200 µM | 
COC(=O)c1ccc(-c2nccc3c2[nH]c2ccccc23)cc1 | > 200 µM | > 200 µM | > 200 µM | > 200 µM | > 200 µM | > 200 µM | 
c1ccc(C[n+]2ccc3c([nH]c4ccccc43)c2-c2ccccn2)cc1 | > 200 µM | > 200 µM | > 200 µM | > 200 µM | > 200 µM | > 200 µM | 
Cc1ccc(C[n+]2ccc3c([nH]c4ccccc43)c2-c2ccccn2)cc1 | 50 µM | 100 µM | 50 µM | 25 µM | > 200 µM | 100 µM | 
